Measured values from PMC9122571 (RSC Advances, 2020).

Key:
A549 cells [1] = experiment: In vitro cytotoxicity, MTT assay; assay type: cell-based, human; conditions: 48 h
In short: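 A549 cells (DMEM, 10% FBS, penicillin/streptomycin, 37 °C, 5% CO2) seeded at 5 × 10³ per well and left overnight. Exposed 48 h to test compound at 6.25–200 μM. MTT (0.5 mg mL−1 in DMEM) added for 4 h; formazan dissolved in DMSO; A490 read. Viability taken as % of (ODtest − ODblank)/(ODcontrol − ODblank); means ± SD.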

[2] = DPPH radical scavenging assay
In short: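 Test compound dissolved in DMSO and diluted in ethanol; a series of concentrations mixed with 2 mL DPPH solution (3.94 mg per 100 mL anhydrous ethanol). Kept 30 min at room temperature in the dark, then A519 read. Scavenging calculated as % of (Acontrol − Asample)/Acontrol. Vitamin C served as reference.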

A549 cells [3] = experiment: Cell viability after H2O2 induced oxidative stress; assay type: cell-based, human; conditions: A549, 24 h pretreatment at 3.125–100 μM, then 800 μM H2O2 for 4 h
In short: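 A549 cells in DMEM with 10% FBS and penicillin/streptomycin at 37 °C, 5% CO2, pretreated with test compound for 24 h, then given 800 μM H2O2 for 4 h. Untreated and H2O2-only groups run alongside. Viability by MTT (0.5 mg mL−1, 4 h, DMSO solubilisation, A490) as % of (ODtest − ODblank)/(ODcontrol − ODblank). n = 4; ANOVA with LSD post hoc test.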

| Structure (SMILES) | viability of A549 cells (A549 cells [1]; concentration ≤200 μM) | free radical scavenging effect compared with vitamin C [2] | further results |
| --- | --- | --- | --- |
| CC(=O)Oc1ccc(/C=C\C(=O)Nc2ccc(S(=O)(=O)Nc3ncccn3)cc2)cc1OC(C)=O [ACASDZ, (Z)-4-(3-Oxo-3-(4-(N-pyrimidin-2ylsulfamoyl)phenylamino)prop-1-enyl)-1,2-phenylene diacetate] | not significantly decreased | – | – |
| COc1cnc(NS(=O)(=O)c2ccc(NC(=O)/C=C\c3ccc(OC(C)=O)c(OC(C)=O)c3)cc2)nc1 [ACASMD, (Z)-4-(3-(4-(N-(5-Methoxypyrimidin-2yl)sulfamoyl)phenylamino)-3-oxoprop-1-enyl)-1,2-phenylene diacetate] | not significantly decreased | – | – |
| CC(=O)Oc1ccc(/C=C\C(=O)Nc2ccc(S(N)(=O)=O)cc2)cc1OC(C)=O [ACASN, (Z)-4-(3-Oxo-3-(4-sulfamoylphenylamino)prop-1-enyl)-1,2-phenylene diacetate] | not significantly decreased | – | – |
| O=C(/C=C\c1ccc(O)c(O)c1)Nc1ccc(S(=O)(=O)Nc2ncccn2)cc1 [CASDZ, (Z)-3-(3,4-Dihydroxyphenyl)-N-(4-(N-pyrimidin-2-ylsulfamoyl)phenyl)acrylamide] | not significantly decreased | higher | growth of A549 cells (A549 cells [1]; concentration of 200 μM): significantly inhibits |
| COc1cnc(NS(=O)(=O)c2ccc(NC(=O)/C=C\c3ccc(O)c(O)c3)cc2)nc1 [CASMD, (Z)-3-(3,4-Dihydroxyphenyl)-N-(4-(N-(5-methoxypyrimidin-2-yl)sulfamoyl)phenyl)acrylamide] | not significantly decreased | higher | viability of A549 cells (A549 cells [1]; concentration ≤100 μM): not significantly decreased |
| NS(=O)(=O)c1ccc(NC(=O)/C=C\c2ccc(O)c(O)c2)cc1 [CASN, (Z)-3-(3,4-Dihydroxyphenyl)-N-(4-sulfamoylphenyl)acrylamide] | not significantly decreased | higher | – |
| O=C(O)/C=C/c1ccc(O)c(O)c1 [Caffeic acid] | – | – | prevention of 800 μM H2O2 induced decrease in cell viability (A549 cells [3]): could not prevent |
| O=C1O[C@H]([C@@H](O)CO)C(O)=C1O [Vitamin C] | – | – | prevention of 800 μM H2O2 induced decrease in cell viability (A549 cells [3]): could not prevent |
